MPTP block = inhibitors of mitochondrial permeability transition pore; hit rate 1.4% among 360,000; inhibition, % at 10 µM; isolated mouse mitochondria, Ca2+ swelling absorbance, 30 min;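 active = inhibition of 50% or more, scaled per plate between neutral and stimulator controls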;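 also: 0% = DMSO wells given calcium and 100% = 1 mM EGTA wells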
OX1R antag-1 = blocks the human orexin 1 receptor | inhibition, % at 5 µM | hit rate 0.43% among 330,000 | CHO/OX1R cells, Fluo-8 calcium fluorescence, orexin A | O43613;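 active = inhibition above its plate's threshold, mean inhibition of all tested compounds on the plate plus 3 SD, cut at about 37% in these data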;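 also: 0% = orexin A challenge wells and 100% = SB-334867-A antagonist wells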
OX1R antag-2 = antagonists of human orexin 1 receptor (OX1R). OX1R-expressing cells, FRET antagonist read-out. O43613. inhibition, % at 6.6 µM. hit rate 1.8% among 330,000; in the data active = inhibition mostly above about 38%, no sharp cut-off; inactive = mostly below about 40%;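 also: 0% = agonist challenge alone and 100% = reference antagonist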
CHO parental Ca = signal in parental CHO cells, OX1R antagonist counter-screen; parental CHO-K1, ATP-induced calcium, Fluo-8 fluorescence; inhibition, % at 5.6 µM; hit rate 0.63% among 330,000; AID 463079;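 active = inhibition above that plate's mean sample inhibition plus 3 SD, cut at about 26% in these data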;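 also: 0% = ATP-challenged DMSO wells and 100% = DMSO wells without ATP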
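Assay system: untransfected parental CHO cell line. Also added: ATP agonist challenge. Dosing: one dose, 5.6 µM nominal. Measured by: Fluo-8 fluorescence. Read-out: % inhibition. Benchmarks: ATP wells versus no-ATP DMSO wells. Repeats: no replicates.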
GPR7 antag = human neuropeptides B/W receptor 1 antagonism; P48145; GPR7-expressing cells, fluorescence antagonist assay; inhibition, % at 4.4 µM; hit rate 1.1% among 290,000; AID 1861; in the data active = inhibition above about 16%, passing the limit was not always enough;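 also: cells stimulated with the agonist NPW; 0% = agonist with vehicle and 100% = vehicle without agonist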
Target sequence (P48145 whole entry, looked up): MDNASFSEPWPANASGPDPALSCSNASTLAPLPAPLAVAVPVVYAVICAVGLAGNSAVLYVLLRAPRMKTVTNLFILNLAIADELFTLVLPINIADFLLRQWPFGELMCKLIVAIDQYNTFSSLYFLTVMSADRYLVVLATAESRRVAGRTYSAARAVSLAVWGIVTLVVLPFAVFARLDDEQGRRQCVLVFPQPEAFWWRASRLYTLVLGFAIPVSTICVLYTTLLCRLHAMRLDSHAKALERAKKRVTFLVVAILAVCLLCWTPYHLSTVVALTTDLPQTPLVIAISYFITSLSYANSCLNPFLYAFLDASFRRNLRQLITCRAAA
MPTP counter = membrane potential counter-screen of mitochondrial pore inhibitors. hit rate 78% among 5,000. inhibition, % at 10 µM. shares compounds with MPTP block. isolated mitochondria, Rhodamine 123 fluorescence; in the data active = inhibition above about 22%;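 also: 0% = DMSO vehicle and 100% = positive control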
MPTP swell DR = MPTP inhibition, dose response swelling confirmation. shares compounds with MPTP block. hit rate 58% among 780. IC50, µM. isolated mitochondria swelling, absorbance. AID 651561; in the data active = IC50 below about 20 µM
MPTP cs DR = active in counter-screen for permeability transition pore inhibitors; shares compounds with MPTP block; isolated mitochondria counterscreen, fluorescence read-out; IC50, µM; hit rate 49% among 780; in the data active = IC50 below about 80 µM
The depositor's hits bear a star. Sampled rows, rich in hits. Any-hit rate of the full collection: about 3.8%.

Results for Cc1cc(C)c(O)c(N)c1 ?
GPR7 antag: -1

How did O=C(Nc1ccc(Cl)c([N+](=O)[O-])c1)C(Sc1ccccc1)c1ccccc1 (configuration not stated) do in these assays?
MPTP block: 105*; OX1R antag-1: 23; OX1R antag-2: 27; CHO parental Ca: -6; GPR7 antag: -5; MPTP counter: 80*

How did NS(=O)(=O)c1ccc(-c2ccc(/C=N/Nc3ccc(C(=O)O)cc3)o2)cc1 do in these assays?
MPTP block: 4; OX1R antag-1: -19; OX1R antag-2: 23; CHO parental Ca: 1; GPR7 antag: 5

How did CCOC(=O)CCn1cnc2ccc([N+](=O)[O-])cc2c1=O do in these assays?
MPTP block: 1; OX1R antag-1: -12; OX1R antag-2: 36; CHO parental Ca: -5; GPR7 antag: -8

Results for Cc1ccc(/C=C2/SC(=S)N(CCC(=O)N3CCN(C)CC3)C2=O)cc1 ?
MPTP block: 79*; OX1R antag-1: -17; OX1R antag-2: -1; CHO parental Ca: -20; GPR7 antag: 1; MPTP counter: 5; MPTP swell DR: >100; MPTP cs DR: >80

Results for Cc1cc(C(=O)CSc2nnc(-c3ccco3)o2)c(C)n1-c1ccc2c(c1)OCCO2 ?
MPTP block: 26; OX1R antag-1: 8; OX1R antag-2: 25; CHO parental Ca: -3; GPR7 antag: 4

What do the screens show for `Cc1ccc(N2CC(=O)N(NC(=O)c3sc4nc(C)cc(C)c4c3N)CC2=O)cc1`?
MPTP block: 2; OX1R antag-1: -25; OX1R antag-2: 7; CHO parental Ca: -38; GPR7 antag: -7

How did NC(=O)CC[C@@H]1NC(=O)[C@@H]2CCCN2C(=O)c2cc([N+](=O)[O-])cc(I)c2NCCC[C@@H](C(N)=O)NC1=O do in these assays?
OX1R antag-1: -5; OX1R antag-2: 25; CHO parental Ca: -8; GPR7 antag: -10

What do the screens show for `O=C1N/C(=C\c2ccc(O)cc2)C(=O)c2ccccc21`?
MPTP block: 73*; OX1R antag-1: -5; OX1R antag-2: 7; CHO parental Ca: -8; GPR7 antag: -4; MPTP counter: -7

What do the screens show for `O=C(CN(C(=O)c1ccc(Cl)cc1)C1CCCCC1)Nc1ccc(Cl)c([N+](=O)[O-])c1`?
MPTP block: 64*; OX1R antag-1: -4; OX1R antag-2: 10; CHO parental Ca: -10; GPR7 antag: 3; MPTP counter: 86*

What do the screens show for `Nc1cc(S(=O)(=O)Nc2ccc(Cl)cc2)ccc1N1CCOCC1`?
MPTP block: 91*; OX1R antag-1: 34; OX1R antag-2: 15; CHO parental Ca: 36*; GPR7 antag: 10; MPTP counter: 55*

What do the screens show for `S=C(Nc1ccc(Br)cc1)NC1CCCCC1`?
MPTP block: 97*; OX1R antag-1: -3; OX1R antag-2: 17; CHO parental Ca: 34; GPR7 antag: -5; MPTP counter: 99*

What do the screens show for `COc1ccccc1C(=O)NNC(=S)NC(=O)c1sc2ccccc2c1Cl`?
MPTP block: 98*; OX1R antag-1: -5; OX1R antag-2: 6; CHO parental Ca: -6; GPR7 antag: 2; MPTP counter: -11

How did O=c1cc(C(F)(F)F)[nH]c2ccc(C(F)(F)F)cc12 do in these assays?
MPTP block: 61*; OX1R antag-1: 2; OX1R antag-2: 30; CHO parental Ca: 5; GPR7 antag: -16; MPTP counter: 82*

Results for CC(C)(C)[C@@H]1COC(=O)[C@H](Cc2ccc(F)cc2)CC/C=C\C[C@H](CC(=O)N(CCO)Cc2ccccc2)C(=O)N1 ?
MPTP block: -1; OX1R antag-1: 11; OX1R antag-2: 30; CHO parental Ca: -3

What do the screens show for `O=C(Nc1nnc(C2CC2)s1)c1ccc(Cl)c(S(=O)(=O)N2CCc3ccccc3C2)c1`?
MPTP block: 51*; OX1R antag-1: 10; OX1R antag-2: 30; CHO parental Ca: 0; GPR7 antag: -5; MPTP counter: 60*

What do the screens show for `CC1CCC(N(CCCN)Cc2ccco2)CC1C` (configuration not stated)?
MPTP block: 2; OX1R antag-1: -15; OX1R antag-2: 1; CHO parental Ca: -20; GPR7 antag: -6

How did CCc1ccccc1N(C)S(=O)(=O)c1ccc2[nH]cc(C(=O)N3CCc4ccccc43)c(=O)c2c1 do in these assays?
MPTP block: 64*; OX1R antag-1: -14; OX1R antag-2: 3; CHO parental Ca: -11; GPR7 antag: -6; MPTP counter: 63*

What do the screens show for `COc1ccc(OC2CCN(S(=O)(=O)c3cccc(F)c3)CC2)cc1`?
MPTP block: 1; OX1R antag-1: -29; OX1R antag-2: -7; CHO parental Ca: -5; GPR7 antag: 11

How did CCN(c1ccccc1C(=O)O)S(=O)(=O)c1cccc2nsnc12 do in these assays?
MPTP block: 0; OX1R antag-1: -9; OX1R antag-2: 29; CHO parental Ca: -7; GPR7 antag: 29

Results for O=[N+]([O-])C(=C1Nc2ccccc2N1)/C(Cl)=C(/Cl)Br ?
MPTP block: 1; OX1R antag-1: 7; OX1R antag-2: 20; CHO parental Ca: -6; GPR7 antag: -2

What do the screens show for `O=C1NN(c2cccc(Br)c2)C(=O)/C1=C\c1ccc(N2CCOCC2)cc1`?
MPTP block: 1; OX1R antag-1: -11; OX1R antag-2: 6; CHO parental Ca: -8; GPR7 antag: -15

What do the screens show for `Brc1ccc(CNc2ccc3ncccc3c2)cc1`?
MPTP block: 92*; GPR7 antag: 2; MPTP counter: 86*

Results for OC1CC2CCC(C1)N2CCCN1c2ccccc2Sc2ccc(Cl)cc21 (configuration not stated) ?
MPTP block: 76*; MPTP counter: -17; MPTP swell DR: 4*; MPTP cs DR: 74*

How did CN(Cc1ccc(C(F)(F)F)cc1)C(=O)C1CC(=O)N(Cc2ccco2)C1 (configuration not stated) do in these assays?
MPTP block: 0; OX1R antag-1: 2; OX1R antag-2: 8; CHO parental Ca: -11

How did O=c1c2ccccc2nc2c3ccccc3c(NCc3cccnc3)nn12 do in these assays?
MPTP block: -2; OX1R antag-1: -16; OX1R antag-2: 56; CHO parental Ca: -19; GPR7 antag: -8
